# ChEMBL document CHEMBL1275392, “Assessment of chemoselective neoglycosylation methods using chlorambucil as a model” (2010)
# Experiments:
# A549 = experiment: Growth inhibition of human A549 cells expressing p53 after 7 days by celltiter-glo assay; assay type: functional; conditions: A549, 168 h
# SK-OV-3 = experiment: Growth inhibition of human SKOV3 cells after 7 days by celltiter-glo assay; assay type: functional; conditions: SK-OV-3, 168 h
# MCF7 = experiment: Growth inhibition of human MCF7 cells after 7 days by celltiter-glo assay; assay type: functional; conditions: MCF7, 168 h
# [1] = Growth inhibition of human p53 deficient Hep3B cells after 7 days by celltiter-glo assay; assay type: functional, Hep 3B2; conditions: 168 h
# Outline: (§1)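 Cells seeded at 500 per well in 384-well plates. Compounds came from 30 mM DMSO stocks, serially diluted and tested in quadruplicate. Incubation was 7 d at 37 °C under 5% CO2. Calcein AM (10 μM) and EthD-1 were added, followed by a fluorescence read. CellTiter-Glo lysis was then done for 10 min at room temperature, with a luminescence read. GI50 came from curve fitting.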
# DU-145 = experiment: Growth inhibition of human DU145 cells after 7 days by celltiter-glo assay; assay type: functional; conditions: DU-145, 168 h
# SF-268 = experiment: Growth inhibition of human SF268 cells after 7 days by celltiter-glo assay; assay type: functional; conditions: SF-268, 168 h
# HT-29 = experiment: Growth inhibition of human HT-29 cells after 7 days by celltiter-glo assay; assay type: functional; conditions: HT-29, 168 h
# HCT-15 = experiment: Growth inhibition of human HCT15 cells after 7 days by celltiter-glo assay; assay type: functional; conditions: HCT-15, 168 h
# [2] = Growth inhibition of human p53 deficient H1299 cells after 7 days by celltiter-glo assay; assay type: functional; conditions: NCI-H1299, 168 h; outline: as §1
# NCI-H460 = experiment: Growth inhibition of human NCI-H460 cells after 7 days by celltiter-glo assay; assay type: functional; conditions: NCI-H460, 168 h
Compound,GI50 (A549) [µM],GI50 (SK-OV-3) [µM],GI50 (MCF7) [µM],GI50 [1] [µM],GI50 (DU-145) [µM],GI50 (SF-268) [µM],GI50 (HT-29) [µM],GI50 (HCT-15) [µM],GI50 [2] [µM],GI50 (NCI-H460) [µM]
CON(CCCc1ccc(N(CCCl)CCCl)cc1)C1O[C@H](C)[C@H](O)[C@H](O)[C@H]1O (stereo not given in full),9.6,1.7,3,2.6,4.1,1.7,6.7,0.82,3.5,5.9
CON(CCCc1ccc(N(CCCl)CCCl)cc1)C1C[C@H](O)[C@H](O)CO1 (stereo not given in full),2.6,2,0.96,2.6,4,2.1,2.6,2.3,3.7,5.8
CON(CCCc1ccc(N(CCCl)CCCl)cc1)C1C[C@@H](O)[C@@H](O)[C@@H](CO)O1 (stereo not given in full),3.2,2.4,1.04,3.3,5,2.2,3.5,1.6,1.5,6.6
CON(CCCc1ccc(N(CCCl)CCCl)cc1)[C@@H]1O[C@H](C)[C@@H](O)[C@H](O)[C@H]1O,4.6,2.9,5.8,4.4,4.9,2.9,2.2,1.1,1.8,8.5
CO[C@@H]1[C@@H](O)[C@H](N(CCCc2ccc(N(CCCl)CCCl)cc2)OC)O[C@H](CO)[C@H]1O,3.6,2.4,8.3,4.2,5.1,2.8,2.7,1.1,1.7,7.8
CON(CCCc1ccc(N(CCCl)CCCl)cc1)[C@@H]1O[C@H](CO[C@@H]2O[C@H](CO)[C@H](O)[C@H](O)[C@H]2O)[C@@H](O)[C@H](O)[C@H]1O,40,27,21,29,36,16.3,27.4,20,17.8,45.5
CO[C@@H]1[C@@H](OC(N)=O)[C@@H](O)C(N(CCCc2ccc(N(CCCl)CCCl)cc2)OC)OC1(C)C (stereo not given in full),5.8,5.4,4.8,6,6.7,5.1,6,1.7,1.3,9.7
CON(CCCc1ccc(N(CCCl)CCCl)cc1)[C@@H]1O[C@H](C(=O)O)[C@@H](O)[C@H](O)[C@H]1O,5.5,3.1,6,4.9,3.9,1.6,3.2,1.03,0.99,9.1
CON(CCCc1ccc(N(CCCl)CCCl)cc1)C1OC[C@H](O)[C@@H](O)[C@H]1O (stereo not given in full),2.2,1.8,0.94,3,3.9,1.2,2.4,0.95,0.88,5.8
O=C(O)CCCc1ccc(N(CCCl)CCCl)cc1 [CHLORAMBUCIL],6.1,5.5,8.2,5.1,9.4,5.4,5,8.1,4.9,11
CON(CCCc1ccc(N(CCCl)CCCl)cc1)C1O[C@H](CO)[C@H](O)[C@H](O)[C@H]1O (stereo not given in full),4.4,3.4,1.3,3.6,5.6,1.9,3.3,2.4,1.3,9.7
CON(CCCc1ccc(N(CCCl)CCCl)cc1)C1O[C@@H](CO)[C@H](O)[C@@H](O)[C@@H]1O (stereo not given in full),3.3,2.5,3.2,3.9,4.8,2,2.9,0.88,0.55,8
CON(CCCc1ccc(N(CCCl)CCCl)cc1)C1O[C@@H](CO)[C@@H](O)[C@@H](O)[C@@H]1O (stereo not given in full),4.8,4.1,1.3,3.8,5.5,2,3.7,2.3,1.4,10.4
CON(CCCc1ccc(N(CCCl)CCCl)cc1)C1OC[C@@H](O)[C@@H](O)[C@@H]1O (stereo not given in full),2,2,4.6,1.6,3.3,1.8,1.5,0.9,0.73,5
CON(CCCc1ccc(N(CCCl)CCCl)cc1)[C@H]1O[C@H](CO)[C@H](O)[C@H](O)[C@@H]1O,2.6,2,1.5,2.4,3.3,1.7,1.8,2.2,3,5
CON(CCCc1ccc(N(CCCl)CCCl)cc1)[C@@H]1O[C@H](CO)[C@H](O)[C@H](O)[C@@H]1O,2.7,2,1.8,2.6,3.4,1.7,1.9,2,2.4,4.3
[O-]/[N+](=C\[C@@H](O)[C@H](O)CO)CCCc1ccc(N(CCCl)CCCl)cc1,3,2.6,2,1.7,3.6,1.2,3.2,2.5,1.07,3.8
CON(CCCc1ccc(N(CCCl)CCCl)cc1)C1O[C@H](C(=O)O)[C@H](O)[C@H](O)[C@H]1O (stereo not given in full),17.1,12.8,4.5,14.7,16.3,8.9,14.9,8.1,4.9,34
CON(CCCc1ccc(N(CCCl)CCCl)cc1)[C@@H]1O[C@H](CO)[C@@H](O)[C@H](F)[C@H]1O,3,2.2,7,3.2,4.1,2.2,2.6,1.2,1.3,7.1
C[C@H]1O[C@@H](NNC(=O)CCCc2ccc(N(CCCl)CCCl)cc2)[C@H](O)[C@@H](O)[C@H]1O,28,22,6.3,11,24,5.8,16.7,> 100,8.7,51
CON(CCCc1ccc(N(CCCl)CCCl)cc1)[C@@H]1O[C@H](CO)[C@@H](O)[C@H](O[C@H](C)C(=O)O)[C@H]1NC(C)=O,8.6,7,4.5,8,8.9,4.1,6.3,3.1,2.4,13.1
CON(CCCc1ccc(N(CCCl)CCCl)cc1)[C@@H]1OC[C@@H](O)[C@H](O)[C@H]1O,2.3,2.2,0.91,1.5,2.3,1.4,1.6,0.9,0.83,4.5
O=C(CCCc1ccc(N(CCCl)CCCl)cc1)NN[C@@H]1OC[C@@H](O)[C@H](O)[C@H]1O,14.8,12,4.5,5.5,19,2.5,7.2,> 100,3.9,26
CON(CCCc1ccc(N(CCCl)CCCl)cc1)[C@@H]1O[C@H](CO)[C@@H](O)[C@H](O)[C@H]1F,2.6,2,7.3,3.2,4.2,2.2,2.4,1.08,1.2,6.4
CON(CCCc1ccc(N(CCCl)CCCl)cc1)C1O[C@@H](C)[C@H](OC(C)=O)[C@@H](OC(C)=O)[C@H]1OC(C)=O (stereo not given in full),3.5,3.9,3.2,4.6,4.5,3,4.3,3.7,5,7.8
CON(CCCc1ccc(N(CCCl)CCCl)cc1)[C@@H]1O[C@H](CCl)[C@@H](O)[C@H](O)[C@H]1O,3,2.1,4.9,3.2,3.7,2.1,2.1,1.2,1.3,5.8
